The source made the active and inactive calls. The rule behind the calls is not given here.
Assays:
[1] = Antioxidant activity against beta-carotene assessed as inhibition of bleaching at 10 ug; format: functional
How it was run: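 Silica gel 60 F254 TLC plates developed in petroleum ether–EtOAc (1:2), then dried and sprayed with 0.05% β-carotene in CHCl3. Plates were kept under UV 254 nm until the background discolored. Inhibition of bleaching was read on the plate.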

[2] = DPPH radical scavenging activity at 10 ug by TLC autographic assay; format: functional
How it was run: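 TLC autography on silica gel 60 F254 plates developed in petroleum ether–EtOAc (1:2), dried, then sprayed with 0.2% DPPH in MeOH. Plates were read 30 min after spraying; active zones show as yellow spots on a purple background.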

Cladosporium cucumerinum [3] = experiment: Antifungal activity against Cladosporium cucumerinum at 20 ug; format: functional, organism-based
Cladosporium cucumerinum [4] = experiment: Antifungal activity against Cladosporium cucumerinum at 40 ug; format: functional, organism-based
[5] = DPPH radical scavenging activity at 10 ug by TLC autographic assay
Cladosporium cucumerinum [6] = experiment: Antifungal activity against Cladosporium cucumerinum at 10 ug; format: functional, organism-based

Row | SMILES | Activity [1] | Activity [2] | Activity (Cladosporium cucumerinum [3]) | Activity (Cladosporium cucumerinum [4]) | Activity [5] | Activity (Cladosporium cucumerinum [6])
1 | COc1ccc([C@@H]2OC[C@@H]3[C@H]2CO[C@H]3c2ccc(OC)c(OC)c2)cc1OC | Active | Active | Active |  |  | 
2 | C/C(=C/CC/C(C)=C/CCC1(C)CCc2cc(O)cc(C)c2O1)C(=O)O (centres undefined) | Active | Active |  | Active | Active | 
3 | COc1cc([C@@H]2OC[C@@H]3[C@H]2CO[C@@H]3c2ccc(OC)c(OC)c2)ccc1O | Active | Active | Active |  |  | 
4 | Clc1ccc(COC(Cn2ccnc2)c2ccc(Cl)cc2Cl)c(Cl)c1 (centres undefined) |  |  |  |  |  | Active
5 | COc1ccc([C@H]2OC[C@@H]3[C@H]2CO[C@H]3c2ccc(OC)c(OC)c2)cc1OC | Active | Active | Active |  |  | 

Source: ChEMBL document CHEMBL1151323, “Use of on-flow LC/1H NMR for the study of an antioxidant fraction from Orophea enneandra and isolation of a polyacetylene, lignans, and a tocopherol derivative” (J Nat Prod, 1998)
